Source: ChEMBL document CHEMBL1649409, “One-pot microwave assisted synthesis under green chemistry conditions, antioxidant screening, and cytotoxicity assessments of benzimidazole Schiff bases and pyrimido[1,2-a]benzimidazol-3(4H)-ones” (Eur J Med Chem, 2011)
The source made the active and inactive calls. The calls are words filed in the database; no cut-off is given here.

Tests used:
[1] = test system: Radical scavenging activity; assay: Antioxidant activity assessed as DPPH radical scavenging activity at 0.05 mM after 20 mins; assay type: functional
How it was run: (§1)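 DPPH (0.05 mM in absolute ethanol) mixed with an equal volume of compound in DMSO (final 0.05 mM). Shaken vigorously, left 20 or 60 min, absorbance read at 517 nm. Percent activity calculated; three replicates averaged.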

[2] = test system: Radical scavenging activity; assay: Antioxidant activity assessed as DPPH radical scavenging activity at 0.05 mM after 60 mins; assay type: functional; how it was run: as §1
[3] = test system: Glycine max; assay: Inhibition of soybean LOX at 0.01 mM
How it was run: (§2)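 Soybean lipoxygenase solution (1/9×10^-4 w/v in saline) incubated at RT with sodium linoleate and compound in DMSO. Conversion to 13-hydroperoxylinoleic acid recorded at 234 nm against a standard inhibitor. At least triplicate, averaged.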

[4] = test system: Glycine max; assay: Inhibition of soybean LOX at 0.1 mM; how it was run: as §2
[5] = Cytotoxicity against human lung fibroblast assessed as cell viability at 0.02 mM after 24 hrs by MTT assay; assay type: cell-based; conditions: 20 µM
How it was run: (§3)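 Human lung fibroblasts, passage 19, grown in DMEM with 10% FBS, penicillin and streptomycin at 37 °C, 5% CO2. Seeded at 3×10^4 cells/mL and allowed to adhere 24 h. Exposed 24 h to compounds in DMSO (≤1% final), 1–50 µg/mL. After washing, MTT (5 mg/mL in PBS) added for 4–6 h at 37 °C. Formazan dissolved in isopropanol, read at 570 nm. At least three measurements.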

[6] = Cytotoxicity against human lung fibroblast assessed as cell viability at 50 ug/ml after 24 hrs by MTT assay; assay type: cell-based; conditions: human lung fibroblasts, read-out: Activity; how it was run: as §3
[7] = Antioxidant activity assessed as protection against […]-induced linoleic acid lipid peroxidation 0.1 mM; assay type: functional
How it was run: (§4)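 Linoleic acid sodium salt (16 mM solution) in 0.05 M phosphate buffer, pH 7.4, prethermostated at 37 °C. Oxidation started at 37 °C under air with 40 mM AAPH solution, with compound aliquots in DMSO present. Blanks carry the same DMSO level. Conjugated diene hydroperoxide formation followed by absorbance increase at 234 nm. At least triplicate, averaged.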

[8] = Antioxidant activity assessed as protection against […]-induced linoleic acid lipid peroxidation 0.01 mM; assay type: functional; how it was run: as §4
[9] = Cytotoxicity against human lung fibroblast assessed as cell viability at 0.03 to 0.037 mM after 24 hrs by MTT assay; assay type: cell-based; conditions: human lung fibroblasts, in the assay text read “0.003 to 0.037 mM” for “0.03 to 0.037 mM”, read-out: Activity; how it was run: as §3
[10] = Cytotoxicity against human lung fibroblast assessed as cell viability at 0.17 mM after 24 hrs by MTT assay; assay type: cell-based; conditions: human lung fibroblasts, read-out: Activity; how it was run: as §3
[11] = Cytotoxicity against human lung fibroblast assessed as cell viability at 0.04 mM after 24 hrs by MTT assay; assay type: cell-based; conditions: 40 µM; how it was run: as §3
[12] = Cytotoxicity against human lung fibroblast assessed as cell viability at 0.16 mM after 24 hrs by MTT assay; assay type: cell-based; conditions: human lung fibroblasts, read-out: Activity; how it was run: as §3

SMILES	inhibition [1]	inhibition [2]	inhibition [3]	inhibition [4]	Activity [5]	viability at 24 h, 50 ug/ml [6]	inhibition [7]	inhibition [8]	viability at 24 h, up to 37 µM [9]	viability at 24 h, 170 µM [10]	Activity [11]	viability at 24 h, 160 µM [12]
Cc1cc(C(C)(C)C)c(O)c(C(C)(C)C)c1	31%	60%	–	–	–	–	–	–	–	–	–	–
CC1(c2ccc(Cl)cc2)C(=O)C(c2ccc(Cl)cc2)=Nc2nc3ccccc3n21 (stereo not drawn)	2%	2%	inactive	inactive	Non-toxic	37%	97%	33%	–	–	–	–
C/C(=N\c1nc2ccccc2[nH]1)c1cccc(C)c1	inactive	inactive	inactive	8%	–	–	77%	63%	–	–	–	–
C/C(=N\c1nc2ccccc2[nH]1)c1ccccc1	0.3%	5%	inactive	inactive	–	–	67%	18%	–	–	–	–
Cc1cccc(C2=Nc3nc4ccccc4n3C(C)(c3cccc(C)c3)C2=O)c1 (stereo not drawn)	4%	5%	inactive	19%	–	–	84%	35%	–	–	–	–
CC1(c2ccc(Br)cc2)C(=O)C(c2ccc(Br)cc2)=Nc2nc3ccccc3n21 (stereo not drawn)	3%	2%	51%	61%	–	–	78%	9%	–	–	–	–
C/C(=N\c1nc2ccccc2[nH]1)c1cccc(Br)c1	inactive	6%	inactive	inactive	–	–	97%	65%	–	–	–	–
COc1ccc(/C(C)=N/c2nc3ccccc3[nH]2)cc1	4%	3%	22%	65%	–	–	68%	12%	56%	–	–	–
Cc1ccc(C2=Nc3nc4ccccc4n3C(C)(c3ccc(C)cc3)C2=O)cc1 (stereo not drawn)	inactive	inactive	inactive	40%	–	–	80%	8%	–	–	–	–
C/C(=N\c1nc2ccccc2[nH]1)c1ccc2ccccc2c1	5%	7%	18%	98%	–	–	97%	26%	–	62.5%	–	–
COc1cccc(/C(C)=N/c2nc3ccccc3[nH]2)c1	inactive	inactive	inactive	42%	–	–	100%	69%	–	–	–	–
CC1(c2cccc(Br)c2)C(=O)C(c2cccc(Br)c2)=Nc2nc3ccccc3n21 (stereo not drawn)	inactive	3%	inactive	12%	–	–	–	51%	–	–	–	–
COc1cccc(C2=Nc3nc4ccccc4n3C(C)(c3cccc(OC)c3)C2=O)c1 (stereo not drawn)	3%	2%	inactive	inactive	–	63%	100%	3%	–	–	Non-toxic	–
C/C(=N\c1nc2ccccc2[nH]1)c1ccc(Br)cc1	inactive	4%	inactive	18%	–	–	50%	22%	–	–	–	73.6%
C/C(=N\c1nc2ccccc2[nH]1)c1ccc(C)cc1	inactive	8%	inactive	inactive	–	–	84%	47%	–	–	–	–
CC(Cc1ccc(O)c(O)c1)C(C)Cc1ccc(O)c(O)c1 (stereo not drawn)	81%	83%	40%	84%	–	–	–	–	–	–	–	–
CC1(c2ccccc2)C(=O)C(c2ccccc2)=Nc2nc3ccccc3n21 (stereo not drawn)	2%	1%	49%	100%	–	–	100%	11%	–	–	–	–
Cc1c(C)c2c(c(C)c1O)CCC(C)(C(=O)O)O2 (stereo not drawn)	–	–	–	–	–	–	63%	–	–	–	–	–
C/C(=N\c1nc2ccccc2[nH]1)c1ccc(Cl)cc1	3%	4%	62%	85%	–	–	26%	–	–	–	–	–
